ChEMBL document CHEMBL4011632, “Design, Synthesis, and Evaluation of Thiazolidine-2,4-dione Derivatives as a Novel Class of Glutaminase Inhibitors” (J Med Chem, 2017)
Activity calls are given as the source filed them. No cut-off for these calls is given here.

What was measured:
[1] = AUC (0 to infinity) in Sprague-Dawley rat at 0.1 mg/kg, iv by HPLC-MS analysis; type: ADME, organism-based; design: dose 0.1 mg/kg, time infinity, route intravenous; conditions: in vivo
Outline: (§1)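 Male rats (330−380 g, 9−10 weeks old), jugular-vein cannulated 1 day before dosing, n = 3. Dosed iv in DMA/PEG400 (20%/80%, v/v) or po in 1% CMC/0.5% Tween-80. Blood (100 μL) drawn at 0, 2 min, 5 min (iv only), 15 and 30 min, and 1, 2, 4, 6, 8 and 24 h. Plasma measured by LC-MS/MS; parameters from noncompartmental analysis.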

Mus musculus [2] = experiment: Toxicity in BALB/CAnN.Cg-Foxn1nu/CrlNarl mouse xenografted with human Aspc-1 cells assessed as overt toxicity at 25 to 50 mg/kg, ip once daily administered for 5 days followed by 2 days without dosing for 43 days; type: organism-based, BALB/C; conditions: in vivo
ASPC1 [3] = experiment: Antitumor activity against human Aspc-1 cells xenografted in Balb/cAnN.Cg-Foxn1nu/CrlNarl mouse assessed as tumor growth inhibition at 25 mg/kg, ip once daily administered for 5 days followed by 2 days without dosing for 43 days relative to control; type: functional; conditions: read-out: TGI
Outline: (§2)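 Male nude mice (7−8 weeks, 18−22 g) received 4.5 × 10^6 AsPC-1 cells sc in the right flank, in HBSS mixed 1:1 with Matrigel. Mice were randomized once mean tumor reached ~100 mm3 (day 1). Dosing was ip once daily, 5 days on/2 days off, with 2% DMSO/PBS as vehicle. Tumors were measured twice weekly, V = ab²/2. %TGI = [1 − ((Tt − T0)/(Ct − C0))] × 100 from median volumes; Student's t test.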

ASPC1 [4] = experiment: Antitumor activity against human Aspc-1 cells xenografted in Balb/cAnN.Cg-Foxn1nu/CrlNarl mouse assessed as tumor growth inhibition at 50 mg/kg, ip once daily administered for 5 days followed by 2 days without dosing for 43 days relative to control; type: functional; conditions: read-out: TGI; outline: as §2
Mus musculus [5] = experiment: Toxicity in BALB/CAnN.Cg-Foxn1nu/CrlNarl mouse xenografted with human Aspc-1 cells assessed as loss in body weight at 50 mg/kg, ip once daily administered for 5 days followed by 2 days without dosing for 43 days relative to control; type: organism-based, BALB/C; conditions: in vivo
[6] = AUC (0 to infinity) in Sprague-Dawley rat at 1 mg/kg, po by HPLC-MS analysis; type: ADME, organism-based; design: dose 1 mg/kg, route oral, time infinity; conditions: in vivo; outline: as §1
[7] = Tmax in Sprague-Dawley rat at 1 mg/kg, po by HPLC-MS analysis; type: ADME, organism-based; conditions: in vivo; outline: as §1
[8] = Oral bioavailability in Sprague-Dawley rat at 1 mg/kg by HPLC-MS analysis; type: ADME, organism-based; conditions: in vivo; outline: as §1
[9] = Volume of distribution at steady state in Sprague-Dawley rat at 0.1 mg/kg, iv by HPLC-MS analysis; type: ADME, organism-based; conditions: in vivo, read-out: Vdss
Outline: (§3)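 Male rats (330−380 g, 9−10 weeks old), quarantined 1 week, jugular-vein cannula implanted 1 day before dosing; n = 3. Single iv dose in DMA/PEG400 (20%/80%, v/v). Blood (100 μL) was drawn via cannula at 0, 2, 5, 15, 30 min and 1, 2, 4, 6, 8, 24 h and kept on ice. Plasma was analysed by HPLC−MS/MS. Vss came from noncompartmental analysis.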

[10] = Cmax in Sprague-Dawley rat at 1 mg/kg, po by HPLC-MS analysis; type: ADME, organism-based; design: dose 1 mg/kg, route oral; conditions: in vivo; outline: as §1
Mus musculus [11] = experiment: Toxicity in BALB/CAnN.Cg-Foxn1nu/CrlNarl mouse xenografted with human Aspc-1 cells assessed as loss in body weight at 25 mg/kg, ip once daily administered for 5 days followed by 2 days without dosing for 43 days relative to control; type: organism-based, BALB/C; conditions: in vivo
[12] = Volume of distribution at steady state in Sprague-Dawley rat at 2 mg/kg, iv by HPLC-MS analysis; type: ADME, organism-based; conditions: in vivo, read-out: Vdss; outline: as §3
Mus musculus [13] = experiment: Toxicity in BALB/CAnN.Cg-Foxn1nu/CrlNarl mouse xenografted with human Aspc-1 cells assessed as loss in body weight at 25 to50 mg/kg, ip once daily administered for 5 days followed by 2 days without dosing for 68 days relative to control; type: organism-based, BALB/C; conditions: in vivo, 1632 h
ASPC1 [14] = experiment: Antitumor activity against human Aspc-1 cells xenografted in Balb/cAnN.Cg-Foxn1nu/CrlNarl mouse assessed as tumor growth inhibition at 25 mg/kg, ip once daily administered for 5 days followed by 2 days without dosing for 68 days relative to control; type: functional; conditions: read-out: TGI; outline: as §2
[15] = target: T1, Glutaminase liver isoform, mitochondrial (Homo sapiens) (UniProt Q9UI32); experiment: Inhibition of human GLS2 in GLS1 deficient human Aspc-1 cells assessed as decrease in cellular glutamate production after 4 hrs by amplex red glutamic acid assay
T1 sequence (whole entry): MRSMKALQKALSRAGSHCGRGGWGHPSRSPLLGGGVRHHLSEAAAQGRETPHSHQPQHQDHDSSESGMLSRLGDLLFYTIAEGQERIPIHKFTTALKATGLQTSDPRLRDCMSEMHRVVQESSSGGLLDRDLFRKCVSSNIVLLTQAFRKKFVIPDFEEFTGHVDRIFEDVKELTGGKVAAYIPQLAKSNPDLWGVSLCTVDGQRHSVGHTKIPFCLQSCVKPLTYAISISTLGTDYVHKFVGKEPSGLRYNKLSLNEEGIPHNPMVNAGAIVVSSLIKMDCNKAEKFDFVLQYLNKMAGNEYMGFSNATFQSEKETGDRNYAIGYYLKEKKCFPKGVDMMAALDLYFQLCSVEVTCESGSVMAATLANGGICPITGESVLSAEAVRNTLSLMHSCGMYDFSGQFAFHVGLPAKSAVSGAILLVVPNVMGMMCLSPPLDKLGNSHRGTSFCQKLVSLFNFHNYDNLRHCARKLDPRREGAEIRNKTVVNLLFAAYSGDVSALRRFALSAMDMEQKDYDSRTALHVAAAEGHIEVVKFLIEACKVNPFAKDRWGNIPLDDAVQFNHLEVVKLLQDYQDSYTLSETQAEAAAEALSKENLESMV
Outline: (§4)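 GLS-knockout AsPC-1 cells made with GLS-KO ZFN mRNA, single-cell cloned, and grown in glutamine-free RPMI 1640 with 10% FBS. Cells seeded at 30 000/well and grown 24 h at 37 °C. Treated 4 h with 1% DMSO vehicle or 3.13−100 μM inhibitor, washed with PBS, and lysed in NP-40 buffer (4 °C, 20 min). Lysate glutamate measured by Amplex Red. Three independent experiments in duplicate.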

[16] = target: Glutaminase 1/2 (Homo sapiens) (UniProt O94925+Q9UI32); conditions: 3.13 to 100 uM
[17] = Total clearance in Sprague-Dawley rat at 2 mg/kg, iv by HPLC-MS analysis; type: ADME, organism-based; conditions: in vivo
Outline: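 Male rats (330−380 g, 9−10 weeks old), jugular-vein cannulated 1 day before dosing, n = 3. Dosed iv in DMA/PEG400 (20%/80%, v/v) or po in 1% CMC/0.5% Tween-80. Plasma measured by LC-MS/MS; parameters from noncompartmental analysis.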

[18] = target: T1, Glutaminase liver isoform, mitochondrial (Homo sapiens); experiment: Inhibition of human GLS2 in GLS1 deficient human Aspc-1 cells assessed as decrease in cellular glutamate production at 3.13 to 100 uM after 4 hrs by amplex red glutamic acid assay; outline: as §4

Glutaminase 1/2 (Homo sapiens), sequence (O94925 whole entry, looked up, one chain of several): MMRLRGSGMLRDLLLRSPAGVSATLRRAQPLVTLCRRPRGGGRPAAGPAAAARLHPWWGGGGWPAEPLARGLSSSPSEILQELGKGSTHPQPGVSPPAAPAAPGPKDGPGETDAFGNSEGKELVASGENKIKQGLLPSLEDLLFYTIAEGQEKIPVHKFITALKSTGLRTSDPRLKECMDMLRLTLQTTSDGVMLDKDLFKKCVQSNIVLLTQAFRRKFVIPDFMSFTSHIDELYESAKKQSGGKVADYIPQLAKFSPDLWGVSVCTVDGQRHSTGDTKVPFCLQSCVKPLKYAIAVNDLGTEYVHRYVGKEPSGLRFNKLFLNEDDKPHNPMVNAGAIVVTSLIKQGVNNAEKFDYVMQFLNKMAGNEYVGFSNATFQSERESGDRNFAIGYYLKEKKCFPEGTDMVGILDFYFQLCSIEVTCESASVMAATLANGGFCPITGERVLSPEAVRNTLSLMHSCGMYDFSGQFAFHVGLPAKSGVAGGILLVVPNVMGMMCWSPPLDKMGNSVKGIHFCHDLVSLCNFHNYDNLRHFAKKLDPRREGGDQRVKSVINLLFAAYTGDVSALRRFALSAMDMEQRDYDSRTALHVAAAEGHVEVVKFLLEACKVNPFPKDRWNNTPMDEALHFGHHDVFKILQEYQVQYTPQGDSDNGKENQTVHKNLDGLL

| AUC(0-inf) [1] [ng·h/mL] | AUC(0-inf) [6] [ng·h/mL] | Tmax [7] [h] | bioavailability [8] [%] | Vd [9] [L/kg] | Cmax [10] [ng/mL] | Vd [12] [L/kg] | inhibition [15] | inhibition [16] | clearance [17] [mL/min/kg] | inhibition [18] | Structure (SMILES) | Activity (Mus musculus [2]) | inhibition in vivo at 25 mg/kg (ASPC1 [3]) [%] | inhibition in vivo at 50 mg/kg (ASPC1 [4]) [%] | Activity (Mus musculus [5]) [%] | Activity (Mus musculus [11]) [%] | Activity (Mus musculus [13]) [%] | inhibition in vivo at 25 mg/kg (ASPC1 [14]) [%] |
| --- | --- | --- | --- | --- | --- | --- | --- | --- | --- | --- | --- | --- | --- | --- | --- | --- | --- | --- |
| 3410 | 222 | 4 | 1 | 0.4 | 16.6 | – | – | – | – | – | Cc1cc(/C=C2\SC(=O)NC2=O)c(C)n1-c1ccc(-c2ccc(/C=C3\SC(=O)NC3=O)cc2)cc1 | Non-Toxic | 60 | 64 | > 10 | > 10 | – | – |
| – | – | – | – | – | – | 0.1 | Dose-dependent effect | Active | 0.9 | Active | O=C1NC(=O)/C(=C/c2ccc(-c3ccc(-n4c(-c5cccs5)cc(/C=C5\SC(=O)NC5=O)c4-c4cccs4)cc3)cc2)S1 | – | – | – | – | – | > 10 | 2.3 |
